ChEMBL document CHEMBL1131093, “ATP-Citrate lyase as a target for hypolipidemic intervention. 2. Synthesis and evaluation of (3R,5S)-omega-substituted-3-carboxy-3, 5-dihydroxyalkanoic acids and their gamma-lactone prodrugs as inhibitors of the enzyme in vitro and in vivo” (J Med Chem, 1998)

How the values were obtained:
ATP-citrate synthase [1] = target: T1, ATP-citrate synthase (Homo sapiens, UniProt P53396); assay: Inhibitory activity against human recombinant ATP-Citrate Lyase (ACL) enzyme
T1 sequence (P53396 whole entry): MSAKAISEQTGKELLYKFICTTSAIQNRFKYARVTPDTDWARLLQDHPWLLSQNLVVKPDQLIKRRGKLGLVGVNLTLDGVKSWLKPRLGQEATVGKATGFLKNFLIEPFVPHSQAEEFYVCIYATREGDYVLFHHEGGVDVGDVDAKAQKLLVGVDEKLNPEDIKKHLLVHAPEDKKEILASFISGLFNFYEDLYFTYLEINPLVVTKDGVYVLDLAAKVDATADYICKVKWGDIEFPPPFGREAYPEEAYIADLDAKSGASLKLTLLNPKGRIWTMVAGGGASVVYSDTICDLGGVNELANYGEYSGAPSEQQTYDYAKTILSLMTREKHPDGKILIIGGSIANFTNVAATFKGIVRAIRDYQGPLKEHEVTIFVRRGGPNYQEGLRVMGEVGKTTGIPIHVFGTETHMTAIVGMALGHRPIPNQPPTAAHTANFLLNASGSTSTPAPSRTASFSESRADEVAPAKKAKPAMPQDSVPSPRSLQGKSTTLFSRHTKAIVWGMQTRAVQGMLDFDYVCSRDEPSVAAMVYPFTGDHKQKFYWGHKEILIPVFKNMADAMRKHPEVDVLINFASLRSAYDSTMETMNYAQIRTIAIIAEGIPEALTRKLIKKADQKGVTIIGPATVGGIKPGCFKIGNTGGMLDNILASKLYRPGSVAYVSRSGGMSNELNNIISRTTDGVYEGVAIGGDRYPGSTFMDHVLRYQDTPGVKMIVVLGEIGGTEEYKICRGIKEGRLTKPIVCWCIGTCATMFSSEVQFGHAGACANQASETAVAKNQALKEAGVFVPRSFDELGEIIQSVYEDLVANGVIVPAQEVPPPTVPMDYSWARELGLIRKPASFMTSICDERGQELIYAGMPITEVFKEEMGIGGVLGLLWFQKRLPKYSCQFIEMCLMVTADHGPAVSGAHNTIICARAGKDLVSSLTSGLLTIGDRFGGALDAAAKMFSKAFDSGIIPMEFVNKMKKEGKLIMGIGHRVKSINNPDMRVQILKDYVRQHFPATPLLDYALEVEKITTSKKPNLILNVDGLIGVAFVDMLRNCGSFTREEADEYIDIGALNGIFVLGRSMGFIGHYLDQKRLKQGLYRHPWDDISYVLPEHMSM
Outline: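 Human recombinant ATP-citrate lyase was used. Lactone intermediates were hydrolysed with aqueous NaOH to the hydroxy acid before being added to the enzyme buffer mix. Potency was reported as the reversible Ki.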

Rattus norvegicus [2] = assay: % Reduction of plasma triglyceride in the rat was measured at dose 37.5 mg/kg/d; type: functional
Outline: (§1)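 Male Sprague-Dawley rats were kept on a reverse 12 h light/12 h dark cycle with free access to RM1 powdered diet and water. Compound was given orally by gavage as two doses 24 h apart. Blood was drawn mid dark cycle, 4 h after the second dose, into EDTA. Plasma was separated at 1500g for 15 min. Triglyceride was measured enzymatically (GPO-PAP) and reported as % reduction from control.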

Rattus norvegicus [3] = assay: % Reduction of plasma triglyceride in the rat was measured at dose 75 mg/kg/d; type: functional; outline: as §1
ATP-citrate synthase [4] = target: T2, ATP-citrate synthase (Rattus norvegicus, UniProt P16638); assay: Inhibitory activity was tested against rat ATP-Citrate Lyase (ACL) enzyme
T2 sequence (P16638 whole entry): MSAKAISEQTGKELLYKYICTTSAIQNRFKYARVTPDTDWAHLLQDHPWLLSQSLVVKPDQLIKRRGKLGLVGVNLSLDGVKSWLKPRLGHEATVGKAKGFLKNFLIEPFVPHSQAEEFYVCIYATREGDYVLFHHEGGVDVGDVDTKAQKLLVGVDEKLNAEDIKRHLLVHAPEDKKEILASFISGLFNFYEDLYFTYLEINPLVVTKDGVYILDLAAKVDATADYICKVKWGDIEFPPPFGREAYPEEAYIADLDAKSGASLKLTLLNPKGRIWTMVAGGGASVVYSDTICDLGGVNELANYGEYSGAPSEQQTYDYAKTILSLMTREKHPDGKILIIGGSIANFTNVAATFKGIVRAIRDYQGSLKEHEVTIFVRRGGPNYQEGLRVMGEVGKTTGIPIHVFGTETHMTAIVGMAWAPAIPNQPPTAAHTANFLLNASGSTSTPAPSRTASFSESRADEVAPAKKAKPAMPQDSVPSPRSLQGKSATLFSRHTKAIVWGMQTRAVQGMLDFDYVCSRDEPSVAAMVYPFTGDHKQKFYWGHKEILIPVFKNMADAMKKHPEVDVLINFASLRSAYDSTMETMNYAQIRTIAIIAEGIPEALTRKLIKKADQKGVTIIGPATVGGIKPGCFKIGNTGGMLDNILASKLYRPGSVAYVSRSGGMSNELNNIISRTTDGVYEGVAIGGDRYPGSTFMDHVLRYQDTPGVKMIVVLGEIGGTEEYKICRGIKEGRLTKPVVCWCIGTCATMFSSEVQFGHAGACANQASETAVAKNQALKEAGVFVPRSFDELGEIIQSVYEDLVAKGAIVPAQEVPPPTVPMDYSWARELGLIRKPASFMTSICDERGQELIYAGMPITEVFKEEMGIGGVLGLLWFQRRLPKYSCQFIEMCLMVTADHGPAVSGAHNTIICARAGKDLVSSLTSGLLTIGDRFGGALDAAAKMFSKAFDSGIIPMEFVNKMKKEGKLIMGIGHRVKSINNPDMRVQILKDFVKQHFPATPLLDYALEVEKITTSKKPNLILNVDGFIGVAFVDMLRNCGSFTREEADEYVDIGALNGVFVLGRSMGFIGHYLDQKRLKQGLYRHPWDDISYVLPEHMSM

[5] = target: T3, ATP-citrate synthase (Homo sapiens) (UniProt P53396); assay: Inhibitory activity was tested against human recombinant ATP-Citrate Lyase (ACL) enzyme at 100 uM
T3 sequence (whole entry): T1 sequence (P53396 whole entry)

ATP-citrate synthase [6] = target: T2, ATP-citrate synthase; assay: Inhibitory activity was tested against ATP-Citrate Lyase (ACL) enzyme in rat
HepG2 [7] = assay: Inhibition of fatty acid synthesis in HepG2 cells was measured at 3 uM concentration.; type: functional, Homo sapiens; set-up: scale not given: the % may be the effect or the level left
Outline: (§2)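 Compounds were applied to HepG2 cells as their γ-lactone prodrugs. De novo cholesterol synthesis, fatty acid synthesis and cellular ATP levels were each expressed as % of control. Significance was marked at p < 0.001.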

HepG2 [8] = assay: Inhibition of ATP levels in HepG2 cells was measured at 10 uM concentration.; type: functional, Homo sapiens; set-up: scale not given: the % may be the effect or the level left; outline: as §2
HepG2 [9] = assay: Inhibition of fatty acid synthesis in HepG2 cells was measured at 10 uM concentration.; type: functional, Homo sapiens; set-up: scale not given: the % may be the effect or the level left; outline: as §2
HepG2 [10] = assay: Inhibition of cholesterol synthesis in HepG2 cells was measured at 3 uM concentration.; type: functional, Homo sapiens; set-up: scale not given: the % may be the effect or the level left; outline: as §2
HepG2 [11] = assay: Inhibition of cholesterol synthesis in HepG2 cells was measured at 10 uM concentration.; type: functional, Homo sapiens; set-up: scale not given: the % may be the effect or the level left; outline: as §2
HepG2 [12] = assay: Inhibition of ATP levels in HepG2 cells was measured at 3 uM concentration.; type: functional, Homo sapiens; set-up: scale not given: the % may be the effect or the level left; outline: as §2

| Compound | Ki (ATP-citrate synthase [1]) [nM] | other results |
| --- | --- | --- |
| O=C(O)C[C@](O)(C(=O)O)[C@@H](O)CCCCCCCCc1ccc(Cl)cc1Cl | 18000 | – |
| O=C(O)C[C@@]1(O)C[C@@H](CCCCCC2c3ccccc3-c3cc(Cl)ccc32)OC1=O (some centres undefined) | – | Reduction (Rattus norvegicus [2]): 5%; Reduction (Rattus norvegicus [3]): 16% |
| O=C(O)C[C@](O)(C(=O)O)[C@@H](O)CCCCCCCc1ccc(Cl)cc1Cl | 5700 | – |
| Cc1cc2cc(Cl)ccc2n1CCCCC[C@@H](O)C[C@](O)(CC(=O)O)C(=O)O | 13000 | – |
| O=C(O)C[C@@](O)(C[C@H](O)CCCCCn1ccc2ccc(Cl)cc21)C(=O)O | 41000 | – |
| O=C(O)C[C@@]1(O)C[C@@H](CCCCCn2c3ccccc3c3cc(Cl)ccc32)OC1=O | – | Reduction (Rattus norvegicus [2]): 16%; Reduction (Rattus norvegicus [3]): 33% |
| O=C(O)C[C@@](O)(C[C@H](O)CCCCCn1cc([N+](=O)[O-])c2cc(Cl)ccc21)C(=O)O | 64000 | – |
| O=C(O)C[C@@](O)(C[C@H](O)CCCCCCc1ccc(Cl)cc1O)C(=O)O | – | inhibition [5]: 24% |
| O=C(O)C[C@@](O)(C[C@H](O)CCCCCn1cc(-c2ccccc2)c2cc(Cl)ccc21)C(=O)O | 11000 | – |
| Cc1ccc(C)n1-c1cc(Cl)ccc1CCCCCC[C@@H](O)C[C@](O)(CC(=O)O)C(=O)O | – | inhibition [5]: 67% |
| O=C(O)C[C@@](O)(CC(=O)CCCCCCc1ccc(Cl)cc1Cl)C(=O)O | – | Ki (ATP-citrate synthase [4]): 1200 nM |
| O=C(O)C[C@@](O)(C[C@H](O)CCCCn1ccc2cc(Cl)ccc21)C(=O)O | 160000 | – |
| Cc1cn(CCCCC[C@@H](O)C[C@](O)(CC(=O)O)C(=O)O)c2ccc(Cl)cc12 | 9500 | – |
| O=C(O)C[C@@](O)(C[C@H](O)CCCCCCc1ccc(Cl)cc1-c1ccc(Cl)cc1Cl)C(=O)O | 21000 | – |
| O=C(O)C[C@@](O)(CCCCCCCCc1ccc(Cl)cc1Cl)C(=O)O | – | Ki (ATP-citrate synthase [6]): 2900 nM |
| COc1cc(Cl)ccc1CCCCCC[C@@H](O)C[C@](O)(CC(=O)O)C(=O)O | 19000 | – |
| N[C@H](C(=O)O)[C@@](O)(CC(=O)O)C(=O)O | – | Ki (ATP-citrate synthase [6]): 11000 nM |
| O=C(O)C[C@@]1(O)C[C@@H](CCCCCCc2ccc(Cl)cc2Cl)OC1=O | – | Control (HepG2 [7]): 114%; Reduction (Rattus norvegicus [2]): 31%; Control (HepG2 [8]): 97%; Control (HepG2 [9]): 74%; Control (HepG2 [10]): 98%; Reduction (Rattus norvegicus [3]): 56%; Control (HepG2 [11]): 53%; Control (HepG2 [12]): 97% |
| O=C(O)C[C@@]1(O)C[C@@H](CCCCCCc2ccc(Cl)cc2COc2ccccc2)OC1=O | – | Reduction (Rattus norvegicus [2]): 22%; Reduction (Rattus norvegicus [3]): 34% |

The next lines start with results.

| Ki (ATP-citrate synthase [1]) [nM] | Compound | other results |
| --- | --- | --- |
| 5100 | COc1ccc(-c2cc(Cl)ccc2CCCCCC[C@@H](O)C[C@](O)(CC(=O)O)C(=O)O)cc1 | – |
| 750 | O=C(O)C[C@@](O)(C[C@H](O)CCCCCCc1ccc(Cl)cc1-c1ccccc1)C(=O)O | – |
| 550 | O=C(O)[C@H](O)[C@@](O)(C[C@H](O)CCCCCCc1ccc(Cl)cc1Cl)C(=O)O | – |
| 2900 | O=C(O)C[C@@](O)(C[C@H](O)CCCCCn1c2c(c3cc(Cl)ccc31)CCCC2)C(=O)O | – |
| 5000 | O=C(O)C[C@@](O)(C[C@H](O)CCCCCCc1ccc(Cl)cc1-c1ccc(Cl)cc1)C(=O)O | – |
| 340 | Cc1cn(-c2cc(Cl)ccc2CCCCCC[C@@H](O)C[C@](O)(CC(=O)O)C(=O)O)cc1C (stereo in doubt; (-)-58) | – |
| 2000 | O=C(O)C[C@@](O)(C[C@@H](O)CCCCCCc1ccc(Cl)cc1Cl)C(=O)O | – |
| 3900 | O=C(O)C[C@@](O)(C[C@H](O)CCCCCCc1ccc(Cl)cc1-n1cccc1)C(=O)O | – |
| 2700 | Cc1ccc(-c2cc(Cl)ccc2CCCCCC[C@@H](O)C[C@](O)(CC(=O)O)C(=O)O)cc1 | – |
| 880 | O=C(O)C[C@@](O)(C[C@H](O)CCCCCCc1ccc(Cl)cc1Cl)C(=O)O (stereo in doubt; (+)-45) | Ki (ATP-citrate synthase [4]): 700 nM |
| 2700 | O=C(O)C[C@@](O)(C[C@H](O)CCCCCCc1ccc(Cl)cc1-c1ccc(F)cc1)C(=O)O | – |
| 1800 | O=C(O)C[C@@](O)(C[C@H](O)CCCCCn1ccc2cc(Cl)cc(Cl)c21)C(=O)O | – |
| 370 | O=C(O)C[C@@](O)(C[C@H](O)CCCCCn1c(-c2ccccc2)cc2cc(Cl)ccc21)C(=O)O | – |
| 3200 | O=C(O)C[C@@](O)(C[C@H](O)CCCCCCn1ccc2cc(Cl)ccc21)C(=O)O | – |
| 620 | O=C(O)[C@@H](O)[C@@](O)(C[C@H](O)CCCCCCc1ccc(Cl)cc1Cl)C(=O)O | – |
| 2900 | O=C(O)C[C@@](O)(C[C@H](O)CCCCCn1cc(Cc2ccccc2)c2cc(Cl)ccc21)C(=O)O | – |
| 3500 | O=C(O)C[C@@](O)(C[C@H](O)CCCCCn1ccc2cc(Cl)ccc21)C(=O)O | – |
| 300 | Cc1cn(-c2cc(Cl)ccc2CCCCCC[C@@H](O)C[C@](O)(CC(=O)O)C(=O)O)cc1C (stereo in doubt; 58) | – |
| 1100 | O=C(O)C[C@@](O)(C[C@H](O)CCCCCCc1ccc(Cl)cc1OCc1ccccc1)C(=O)O | – |
| 770 | O=C(O)C[C@@](O)(C[C@H](O)CCCCCCc1ccc(Cl)cc1Cl)C(=O)O (stereo in doubt; (-)-45) | Ki (ATP-citrate synthase [4]): 700 nM |
| 220 | O=C(O)C[C@@](O)(C[C@H](O)CCCCCC1c2ccccc2-c2cc(Cl)ccc21)C(=O)O (some centres undefined) | – |
| 580 | Cc1cn(-c2cc(Cl)ccc2CCCCCC[C@@H](O)C[C@](O)(CC(=O)O)C(=O)O)cc1C (stereo in doubt; (+)-58) | – |
| 710 | O=C(O)C[C@@](O)(C[C@H](O)CCCCCn1c2ccccc2c2cc(Cl)ccc21)C(=O)O | – |
